Experimental findings from ChEMBL document CHEMBL3297688, “New orally active dual enkephalinase inhibitors (DENKIs) for central and peripheral pain treatment” (J Med Chem, 2014) are described below.

Broadly, the ED50 is the dose at which the effect has come halfway, by size or by number of responders. The Emax is the greatest response seen or fitted, relative to the assay's reference.

SMILES strings stand for the structures. Activity calls are given as the source filed them.

Data set [1] relates to Mus musculus. Description: Activity in OF1 mouse acute central pain model at 150 mg/kg, po administered as single dose by hot plate test. It counts as functional, organism-based. The arrangement: dose 150 mg/kg. The method in brief: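 Hot plate at 52 ± 1 °C, male OF1 mice. Single oral dose of 150 mg/kg. Jump latency recorded with a 240 s cutoff and converted to % MPE against control latency.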

Data set [2] relates to Mus musculus. Description: Activity in OF1 mouse acute central pain model at 10 mg/kg, iv administered as single dose by hot plate test. The format is functional, organism-based. The arrangement: dose 10 mg/kg. (Thermal pain tests record how soon the animal reacts.)
Data set [3] has as its system Mus musculus. The data set can be described thus: Antinociceptive activity in OF1 mouse acute central pain model at 20 mg/kg, iv after 10 mins by hot plate test relative to vehicle-treated control. The format is functional. Summed up: (§1)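 Male OF1 mice, iv dosing in water/mannitol (50 mg/mL) vehicle. Hot plate at 52 ± 1 °C read 10 min post-injection. Jump latency with a 240 s cutoff, expressed as % MPE. n = 10 per group. ANOVA with Newman–Keuls or Bonferroni tests versus vehicle.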

Data set [4] has as its system Mus musculus. Description: Antinociceptive activity in OF1 mouse persistent pain model assessed as reduction of formalin-induced paw licking at 50 mg/kg, po administered with EtOH/methyl cellulose in water 90 mins prior to formalin challenge measured after 1 to 5 mins relative to vehicle-treated control. The format is functional. The arrangement: scale not given: the % may be the effect or the level left. Summed up:
(§2)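 Male OF1 mice gavaged with 50 mg/kg in ethanol/methylcellulose 0.5% in water (1.5/98.5), 30 or 90 min before a plantar sc injection of 5% formalin (20 μL in saline). Licking time recorded over 0–5 min (early phase). n = 5–7 per group. ANOVA + Bonferroni versus vehicle.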

Data set [5] relates to Mus musculus. Description: Antinociceptive activity in OF1 mouse persistent pain model assessed as reduction of formalin-induced paw licking at 50 mg/kg, po administered with EtOH/methyl cellulose in water 30 mins prior to formalin challenge measured after 1 to 5 mins relative to vehicle-treated control. It counts as functional. The arrangement: scale not given: the % may be the effect or the level left. The method in brief:
as §2

Data set [6] relates to Mus musculus. Description: Antinociceptive activity in OF1 mouse acute central pain model at 10 mg/kg, iv administered with EtOH/Tween80/water after 10 mins by hot plate test relative to vehicle-treated control. The format is functional. Summed up:
(§3)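 Male OF1 mice dosed iv in ethanol/Tween80/water (1/1/8). Jump latency on a 52 ± 1 °C hot plate (240 s cutoff) read 10 min after injection, expressed as mean % MPE ± SEM. n = 18–21 per group for dose–response, n = 8 for 10 mg/kg comparisons. ED50 taken from dose–response. ANOVA + Bonferroni.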

The test system of data set [7] is Mus musculus. The data set can be described thus: Antinociceptive activity in OF1 mouse acute central pain model at 150 mg/kg, po administered with EtOH/PEG400/water after 20 mins by hot plate test relative to vehicle-treated control. It counts as functional. Summed up: (§4)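 Oral gavage in male OF1 mice, vehicle EtOH/PEG400/H2O (10/40/50); 150 mg/kg for single-dose lines. Hot plate (52 ± 1 °C) jump latency read at 20, 40 and 60 min, 240 s cutoff, % MPE. […] ANOVA + Newman–Keuls or Bonferroni.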

Data set [8] deals with Mus musculus. The data set can be described thus: Antinociceptive activity in OF1 mouse acute central pain model at 150 mg/kg, po administered with EtOH/PEG400/water after 40 mins by hot plate test relative to vehicle-treated control. It counts as functional. Summed up: as §4
For data set [9], the system named is Mus musculus. Description: Antinociceptive activity in OF1 mouse acute central pain model at 150 mg/kg, po administered with EtOH/PEG400/water after 60 mins by hot plate test relative to vehicle-treated control. The format is functional. The method in brief: as §4
Data set [10] has as its system Mus musculus. The data set can be described thus: Antinociceptive activity in OF1 mouse acute central pain model at 40 mg/kg, iv after 10 mins by hot plate test relative to vehicle-treated control. The format is functional. The method in brief: as §1
Data set [11] deals with Mus musculus. The data set can be described thus: Antinociceptive activity in OF1 mouse acute central pain model at 60 mg/kg, iv after 10 mins by hot plate test relative to vehicle-treated control. It counts as functional. Summed up:
as §1

For data set [12], the system named is Mus musculus. The data set can be described thus: Antinociceptive activity in po dosed OF1 mouse acute central pain model administered with EtOH/PEG400/water after 20 mins by hot plate test relative to vehicle-treated control. It counts as functional. The method in brief: as §4
Data set [13] has as its system Mus musculus. The data set can be described thus: Antihyperalgesic activity in OF1 mouse neuropathic pain model assessed as increase in partial sciatic nerve ligation-induced reduction in thermal threshold at 25 mg/kg, po by plantar test relative to vehicle-treated control. It counts as functional, organism-based. The arrangement: dose 25 mg/kg. Summed up: (§5)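 Partial ligation of 33–50% of the sciatic nerve in male OF1 mice; sham mice operated without ligation. Tested days 10–20 post-surgery, before and 20 min after 25 mg/kg po. Mechanical threshold by von Frey filaments; thermal latency by plantar test (8–10 s baseline, 20 s cutoff, mean of three trials at 5 min intervals). Ipsilateral and contralateral paws tested. n = 6–9 per group.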

Data set [14] concerns Rattus norvegicus. The data set can be described thus: Antinociceptive activity in iv dosed Sprague-Dawley rat acute centrospinal nociception model administered with EtOH/Tween80/water after 10 to 20 mins by tail flick test relative to vehicle-treated control. The following applies: TDE = time-dependent effect. The format is functional, organism-based.
For data set [15], the system named is Mus musculus. Description: Antinociceptive activity in OF1 mouse acute central pain model at 10 mg/kg, iv after 10 mins by hot plate test relative to vehicle-treated control. It counts as functional.
The test system of data set [16] is Mus musculus. The data set can be described thus: Antiallodynic activity in OF1 mouse neuropathic pain model assessed as increase in partial sciatic nerve ligation-induced reduction of threshold for paw withdrawal at 25 mg/kg, po after 20 mins by von frey test relative to vehicle-treated control. The format is functional. Set-up: scale not given: the % may be the effect or the level left. The method in brief:
as §5

Data set [17] has as its system Rattus norvegicus. The data set can be described thus: Antinociceptive activity in Sprague-Dawley rat acute centrospinal nociception model at 100 mg/kg, po after 20 mins by tail flick test relative to vehicle-treated control. The format is functional.
Data set [18] relates to Mus musculus. Description: Antinociceptive activity in iv dosed OF1 mouse acute central pain model assessed as jump latency administered with water/mannitol after 10 mins by hot plate test relative to vehicle-treated control. The format is functional. The method in brief: as §1
Data set [19] has as its system Mus musculus. Description: Antinociceptive activity in OF1 mouse acute central pain model assessed as time duration of action at 40 mg/kg, iv administered with water/mannitol after 10 mins by hot plate test relative to vehicle-treated control. The format is functional.
The subject of data set [20] is Rattus norvegicus. Description: Antinociceptive activity in Sprague-Dawley rat acute centrospinal nociception model at 20 mg/kg, iv administered with EtOH/Tween80/water after 10 mins by tail flick test relative to vehicle-treated control.
Data set [21] concerns Rattus norvegicus. The data set can be described thus: Prodrug activation in rat plasma at 200 mg, po after 30 mins by LC/MS/MS analysis. Conditions: 0.5 h.
Data set [22] deals with Mus musculus. The data set can be described thus: Antinociceptive activity in iv dosed OF1 mouse acute central pain model assessed as jump latency administered with EtOH/Tween80/water after 10 mins by hot plate test relative to vehicle-treated control. The format is functional. The method in brief:
as §3

Data set [23] deals with Mus musculus. The data set can be described thus: Antinociceptive activity in OF1 mouse acute central pain model assessed as time duration of action at 150 mg/kg, po administered with EtOH/PEG400/water after 20 to 60 mins by hot plate test relative to vehicle-treated control. The format is functional. The method in brief:
as §4

Data set [24] has as its system Mus musculus. Description: Antinociceptive activity in OF1 mouse acute central pain model assessed as jump latency at 10 mg/kg, iv after 10 mins by hot plate test relative to vehicle-treated control in presence of naloxone. The format is functional, organism-based. The arrangement: dose 10 mg/kg. The method in brief: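 Naloxone 0.5 mg/kg given sc before the test compound (10 mg/kg iv) in male OF1 mice. Hot plate (52 ± 1 °C) jump latency measured, 240 s cutoff. n = 7–10 per group. ANOVA followed by Bonferroni versus vehicle and versus drug alone.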

Data set [25] has as its system Mus musculus. The data set can be described thus: Antinociceptive activity in po dosed CD1 mouse after 45 mins by hot plate test. The format is functional. Conditions: 0.75 h.
Data set [26] relates to Mus musculus. The data set can be described thus: Antinociceptive activity in iv dosed CD1 mouse administered with EtOH/cremophor/water after 10 mins by hot plate test. It counts as functional.

Turning to `CSCC[C@H](N)CSSCC(Cc1ccsc1)C(=O)N[C@@H](C)C(=O)O` (stereo partly drawn), the outcome in data set [1] and in [2] was inactive.

As to `CSCC[C@H](N)CSSC[C@@H](Cc1ccccc1)C(=O)NCC(=O)O`, the outcome in data set [1] and in data set [2] was inactive.

For `CSCC[C@H](N)CSSCC(Cc1ccsc1)C(=O)N[C@@H](C)C(=O)OCCS(C)(=O)=O` (stereo partly drawn), the Activity in data set [3] came out at 22%.

Regarding `CCOC(=O)OC(C)OC(=O)CNC(=O)[C@@H](CSSC[C@@H](N)CC[S+](C)[O-])Cc1ccccc1.O=CO` (stereo partly drawn), the Activity in data set [4] turned out to be 41%; in data set [5], 54%; in data set [6], 30%.

The compound `CCOC(=O)OC(C)OC(=O)[C@H](C)NC(=O)C(CSSC[C@@H](N)CCSC)Cc1ccsc1` (stereo partly drawn) gave an Activity in [3] of 44%.

In the case of `CCOC(=O)OC(OC(=O)CNC(=O)[C@@H](CSSC[C@@H](N)CCSC)Cc1ccccc1)C(C)C` (stereo partly drawn), the Activity in data set [7] worked out at 46%; in data set [8], 18%; in data set [9] it was 0%.

Compound `CSCC[C@H](N)CSSCC(Cc1ccsc1)C(=O)N[C@@H](C)C(=O)OC[C@H](COC(C)=O)OC(C)=O` (stereo partly drawn) gave an Activity in data set [3] of 29%.

With `CCOC(=O)OC(C)OC(=O)[C@@H](NC(=O)[C@@H](CSSC[C@@H](N)CCSC)Cc1ccccc1)C(C)O` (stereo partly drawn), the Activity was 29% in [3], 61% in data set [10] and 84% in [11].

In the case of `CCOC(=O)OC(OC(=O)CNC(=O)[C@@H](CSSC[C@@H](N)CCSC)Cc1ccccc1)C1CCCCC1` (stereo partly drawn), the Activity in data set [7] turned out to be 17%; in data set [8], 3%; in [9], 8%.

Take `CSCC[C@H](N)CSSCC(Cc1ccsc1)C(=O)N[C@@H](C)C(=O)OC(COC(C)=O)COC(C)=O` (stereo partly drawn): the Activity in [3] is listed as 40%.

Regarding `CCOC(=O)COC(=O)[C@H](C)NC(=O)C(CSSC[C@@H](N)CCSC)Cc1ccsc1` (stereo partly drawn), the Activity in [3] came out at 32%.

For the compound `CCOC(=O)OC(C)OC(=O)CNC(=O)[C@@H](CSSC[C@@H](N)CCSC)Cc1ccccc1.O=CO` (stereo partly drawn), the Activity was 58% in [3]; 41% in [4]; 97% in data set [10]; 58% in data set [7]; “tde” in data set [14]; 35% in data set [15]. For the same compound, the Activity in [16] is 51%; in data set [8] it was 28%; in data set [17], 10%; in data set [5], 41%; in [9] it was 7%; in data set [18], “Dose-dependent effect”. For the same compound, the Activity was 78% in data set [6] and “Dose-dependent effect” in data set [22]. Further, the ED50 in data set [12] worked out at 133 mg/kg; in data set [18], 16 mg/kg; in data set [22], 4.5 mg/kg. For the same compound, the outcome in data set [13] was Active. Also, the Time in data set [19] is less than 40 min; in data set [23], less than 1 h. In data set [20], the Emax at 20 mg/kg turned out to be 40%. In addition, the Drug metabolism in data set [21] was 98%. The outcome in [24] was inactive.

On to `C[S+]([O-])CC[C@H](N)CSSC[C@@H](Cc1ccccc1)C(=O)NCC(=O)O` (stereo partly drawn), for which the outcome in [1] and in [2] was inactive.

Compound `CSCC[C@H](N)CSSCC(Cc1ccsc1)C(=O)N[C@@H](C)C(=O)OC[C@H]1O[C@@H](O)[C@H](O)[C@@H](O)[C@@H]1O` (stereo partly drawn) yielded an Activity in data set [3] of 10%.

Turning to `CSCC[C@H](N)CSSCC(Cc1ccsc1)C(=O)N[C@@H](C)C(=O)OC(CO)CO` (stereo partly drawn), the Activity in [3] is 22%.

Regarding `CSCC[C@H](N)CSSC[C@@H](Cc1ccccc1)C(=O)N[C@H](C(=O)O)[C@@H](C)O`, the outcome in data set [1] and in data set [2] was inactive.

On to `CSCC[C@H](N)CSSC[C@@H](Cc1ccccc1)C(=O)N[C@@H](C)C(=O)OCc1ccccc1`, for which the values for the ED50 in data set [25] and in data set [26] were 410 mg/kg and 3 mg/kg, respectively.

In the case of `CCC(=O)OC(OC(=O)CNC(=O)[C@@H](CSSC[C@@H](N)CCSC)Cc1ccccc1)C(C)C` (stereo partly drawn), the figures for the Activity in data set [7], in data set [8] and in data set [9] were 32%, 24% and 8%, respectively.

Regarding `CCC(=O)OC(OC(=O)CNC(=O)[C@@H](CSSC[C@@H](N)CCSC)Cc1ccccc1)C1CCCCC1` (stereo partly drawn), the Activity in data set [7] was determined as 8%; in data set [8], 10%; in data set [9], 12%.
